Results reported in ChEMBL document CHEMBL1275350, “First in class, potent, and orally bioavailable NADPH oxidase isoform 4 (Nox4) inhibitors for the treatment of idiopathic pulmonary fibrosis” (J Med Chem, 2010).
Blank lines part the entries; values can stand above or below the molecule they belong to.

Tests used:
NADPH oxidase 4 = target: T1, NADPH oxidase 4 (Homo sapiens, UniProt Q9NPH5); assay: Inhibition of human NOX4 overexpressed in T-REx-293 cell membrane assessed as ROS production by cell free assay in presence of NADPH; conditions: in the assay text read “T-REx-293 cell membrane” for “human PMN cell membrane”
T1 sequence (Q9NPH5 whole entry): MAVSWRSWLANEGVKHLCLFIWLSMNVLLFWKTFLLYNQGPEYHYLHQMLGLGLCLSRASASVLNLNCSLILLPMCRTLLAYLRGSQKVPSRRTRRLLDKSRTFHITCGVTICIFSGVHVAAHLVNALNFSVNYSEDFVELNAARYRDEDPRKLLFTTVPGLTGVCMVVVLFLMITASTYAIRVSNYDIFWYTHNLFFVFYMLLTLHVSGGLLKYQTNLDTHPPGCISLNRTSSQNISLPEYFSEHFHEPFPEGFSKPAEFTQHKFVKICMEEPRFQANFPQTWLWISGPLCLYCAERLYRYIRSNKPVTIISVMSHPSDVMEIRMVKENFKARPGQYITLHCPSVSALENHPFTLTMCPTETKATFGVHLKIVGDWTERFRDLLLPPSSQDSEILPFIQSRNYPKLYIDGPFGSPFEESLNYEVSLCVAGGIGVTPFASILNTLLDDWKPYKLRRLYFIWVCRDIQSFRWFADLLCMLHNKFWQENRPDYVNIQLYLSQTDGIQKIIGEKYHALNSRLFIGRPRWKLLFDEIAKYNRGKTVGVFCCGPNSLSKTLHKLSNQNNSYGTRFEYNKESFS
In short: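 hNOX4 T-REx-293 cells induced with tetracycline (1 μg/mL, 24 h), sonicated in sucrose/NaCl/EGTA PBS buffer pH 7.4, membranes taken from a sucrose gradient. NADPH-triggered ROS measured by Amplex Red/HRP in PBS, with compound at 1 nM–100 μM, 20 min at 37 °C. Ki by Cheng-Prusoff from ≥3 triplicate experiments.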

[1] = Half life in Sprague-Dawley rat at 10 mg/kg, po; format: ADME, organism-based; parameters: dose 10 mg/kg, route oral; conditions: in vivo
In short: (§1)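 Parallel design with six male rats: three given 5 mg/kg iv in EDPW (10% EtOH, 10% DMA, 30% PG, 50% water), three given 10 mg/kg orally in aqueous 0.5% CMC with 0.25% Tween 20. Carotid cannula blood sampled up to 24 h. Plasma levels by LC/MS/MS (LLOQ 1.00 ng/mL). Noncompartmental analysis.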

[2] = Clearance in Sprague-Dawley rat at 5 mg/kg, iv; format: ADME, organism-based; parameters: dose 5 mg/kg, route intravenous; conditions: in vivo; in short: as §1
[3] = Permeability across human Caco-2 cell membrane at 10 uM after 2 hrs; format: ADME, cell-based
In short: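 Caco-2 monolayers grown 20 days in DMEM, used when TEER >800 Ω·cm2. Dosed at 10 μM final in HBSS pH 6.5 with 1% DMSO, apical-to-basolateral and basolateral-to-apical. Incubated 2 h at 37 °C, both compartments sampled, LC-MS/MS with five-point calibration. Papp = (dQ/dt)/(C0A).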

[4] = Volume of distribution at steady state in Sprague-Dawley rat at 5 mg/kg, iv; format: ADME, organism-based; parameters: dose 5 mg/kg, route intravenous; conditions: in vivo, read-out: Vdss
In short: (§2)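 Parallel design in male rats, three per group. Group 1: 5 mg/kg iv in EDPW (10% EtOH, 10% DMA, 30% PG, 50% water). Group 2: 10 mg/kg oral in aqueous 0.5% CMC with 0.25% Tween 20. Carotid cannula blood drawn up to 24 h. Plasma measured by LC/MS/MS (LLOQ 1.00 ng/mL), noncompartmental analysis.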

[5] = Oral bioavailability in Sprague-Dawley rat at 10 mg/kg; format: ADME, organism-based; conditions: in vivo; in short: as §2
[6] = Cmax in Sprague-Dawley rat at 10 mg/kg, po; format: ADME, organism-based; parameters: dose 10 mg/kg, route oral; conditions: in vivo; in short: as §1
[7] = Clearance in Sprague-Dawley rat at 10 mg/kg, po; format: ADME, organism-based; parameters: dose 10 mg/kg, route oral; conditions: in vivo; in short: as §1
[8] = Intrinsic clearance in human liver microsomes assessed as per mg of protein at 0.5 uM; format: ADME, Microsome
In short: (§3)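 Phase I stability assay in pooled liver microsomes (human: male and female; rat: male Sprague-Dawley). Microsomes at 0.5 mg/mL final in 0.1 M phosphate pH 7.4. Compound 0.5 μM final, 0.25% DMSO. Preincubated at 37 °C, reaction started with 1 mM NADPH. Sampled at 0, 5, 15, 30 and 45 min, with a 45 min minus-NADPH control. Methanol quench with internal standard, LC/MS-MS, intrinsic clearance calculated.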

[9] = Cmax in Sprague-Dawley rat at 5 mg/kg, iv; format: ADME, organism-based; parameters: dose 5 mg/kg, route intravenous; conditions: in vivo; in short: as §1
[10] = AUC (infinity) in Sprague-Dawley rat at 10 mg/kg, po; format: ADME, organism-based; parameters: time infinity, dose 10 mg/kg, route oral; conditions: plasma; in short: as §1
[11] = AUC (infinity) in Sprague-Dawley rat at 5 mg/kg, iv; format: ADME, organism-based; parameters: time infinity, dose 5 mg/kg, route intravenous; conditions: plasma; in short: as §1
[12] = Tmax in Sprague-Dawley rat at 10 mg/kg, po; format: ADME, organism-based; parameters: dose 10 mg/kg, route oral; conditions: in vivo; in short: as §2
[13] = Intrinsic clearance in Sprague-Dawley rat liver microsomes assessed per mg of protein at 0.5 uM; format: ADME, Microsome; in short: as §3
[14] = Half life in Sprague-Dawley rat at 5 mg/kg, iv; format: ADME, organism-based; parameters: dose 5 mg/kg, route intravenous; conditions: in vivo; in short: as §1

Ki (NADPH oxidase 4): 172 nM
SMILES: CN(Cc1c2c(=O)n(-c3ccccc3Cl)[nH]c2cc(=O)n1CCc1ccccn1)c1ccccc1

half-life [1]: 2.35 h
clearance [2]: 109 mL/min/kg
Papp at 2 h, 10 µM [3]: 1.4 ×10⁻⁶ cm/s
Vd [4]: 2.95 L/kg
bioavailability [5]: 6%
Cmax [6]: 132 ng/mL
Ki (NADPH oxidase 4): 153 nM
CL/F [7]: 1610 mL/min/kg
microsomal CLint at 0.5 µM [8]: 45.1 µL/min/mg
Cmax [9]: 4640 ng/mL
AUC(0-inf) [10]: 109 ng·h/mL
AUC(0-inf) [11]: 822 ng·h/mL
Tmax [12]: 0.25 h
microsomal CLint at 0.5 µM [13]: 45.3 µL/min/mg
SMILES: COCCn1c(COc2ccc(F)cc2)c2c(=O)n(CCN3CCOCC3)[nH]c2cc1=O

Ki (NADPH oxidase 4): 65 nM
microsomal CLint at 0.5 µM [8]: 57.9 µL/min/mg
microsomal CLint at 0.5 µM [13]: 121 µL/min/mg
SMILES: COc1cccc(N2CCN(Cc3c4c(=O)n(-c5ccccc5Cl)[nH]c4cc(=O)n3C)CC2)c1

Ki (NADPH oxidase 4): 565 nM
SMILES: Cc1c2c(=O)n(-c3ccccc3Cl)[nH]c2cc(=O)n1CCCO

Ki (NADPH oxidase 4): 9490 nM
SMILES: Cc1c2c(=O)n(-c3ccccc3)[nH]c2cc(=O)n1Cc1ccco1

Ki (NADPH oxidase 4): 259 nM
SMILES: Cc1c2c(=O)n(Cc3ccc(Cl)cc3)[nH]c2cc(=O)n1Cc1ccccn1

Ki (NADPH oxidase 4): 458 nM
SMILES: Cc1c2c(=O)n(-c3ccnc4cc(Cl)ccc34)[nH]c2cc(=O)n1Cc1ccccn1

Ki (NADPH oxidase 4): 328 nM
SMILES: CC(=O)Nc1cccc(-n2[nH]c3cc(=O)n(C)c(C)c3c2=O)c1

Ki (NADPH oxidase 4): 213 nM
SMILES: Cc1c2c(=O)n(-c3ccc(F)cc3Cl)[nH]c2cc(=O)n1C

Ki (NADPH oxidase 4): > 30000 nM
SMILES: Cc1c2c(=O)n(-c3nc4ccccc4s3)n(Cc3ccccc3)c2cc(=O)n1CC1CCCO1 (stereo not given)

Ki (NADPH oxidase 4): > 30000 nM
SMILES: Cc1c2c(=O)n(-c3ccc4nncn4n3)[nH]c2cc(=O)n1Cc1cccc(Oc2ccccc2)c1

Ki (NADPH oxidase 4): > 30000 nM
SMILES: CCOCCCn1c(C)c2c(=O)n(-c3ccccc3Cl)n(Cc3ccccn3)c2cc1=O

Ki (NADPH oxidase 4): 1950 nM
SMILES: Cc1c2c(=O)n(-c3nc(-c4ccccc4)cs3)[nH]c2cc(=O)n1C

Ki (NADPH oxidase 4): 463 nM
SMILES: Cc1c2c(=O)n(Cc3ccccc3)[nH]c2cc(=O)n1Cc1ccccn1

Ki (NADPH oxidase 4): 5440 nM
SMILES: Cc1c2c(=O)n(-c3ccccc3)[nH]c2cc(=O)n1Cc1ccc2c(c1)OCO2

half-life [1]: 2.38 h
clearance [2]: 5.5 mL/min/kg
half-life [14]: 3.14 h
Papp at 2 h, 10 µM [3]: 78.6 ×10⁻⁶ cm/s
Vd [4]: 0.35 L/kg
bioavailability [5]: 29%
Cmax [6]: 6080 ng/mL
Ki (NADPH oxidase 4): 95 nM
CL/F [7]: 20 mL/min/kg
microsomal CLint at 0.5 µM [8]: 32.4 µL/min/mg
Cmax [9]: 36800 ng/mL
AUC(0-inf) [10]: 8930 ng·h/mL
AUC(0-inf) [11]: 15400 ng·h/mL
Tmax [12]: 0.25 h
microsomal CLint at 0.5 µM [13]: 49.5 µL/min/mg
SMILES: O=c1c2c(COCc3ccccc3)n(Cc3cnccn3)c(=O)cc2[nH]n1-c1ccccc1Cl

Papp at 2 h, 10 µM [3]: 62.6 ×10⁻⁶ cm/s
Ki (NADPH oxidase 4): 82 nM
microsomal CLint at 0.5 µM [8]: 212 µL/min/mg
microsomal CLint at 0.5 µM [13]: 210 µL/min/mg
SMILES: Cn1c(COCc2ccccc2Cl)c2c(=O)n(-c3ccccc3Cl)[nH]c2cc1=O

Ki (NADPH oxidase 4): 173 nM
SMILES: Cc1ccccc1-n1[nH]c2cc(=O)n(Cc3ccccn3)c(C)c2c1=O

Ki (NADPH oxidase 4): > 30000 nM
SMILES: Cc1c2c(=O)n(-c3ccccc3)n(Cc3ccc(F)cc3)c2cc(=O)n1CCc1c[nH]c2ccccc12

Ki (NADPH oxidase 4): 1840 nM
SMILES: Cc1c2c(=O)n(-c3nc4ccccc4s3)[nH]c2cc(=O)n1CCc1c[nH]c2ccccc12

Ki (NADPH oxidase 4): > 30000 nM
SMILES: Cc1c2c(=O)n(-c3nc4ccccc4s3)n(Cc3ccccc3Cl)c2cc(=O)n1N1CCOCC1

Ki (NADPH oxidase 4): 240 nM
SMILES: CC(=O)n1c2cc(=O)n(Cc3cccnc3)c(C)c2c(=O)n1-c1ccccc1Cl

Ki (NADPH oxidase 4): 259 nM
SMILES: Cc1c2c(=O)n(-c3ccccc3Cl)[nH]c2cc(=O)n1Cc1ccc(S(N)(=O)=O)cc1

Ki (NADPH oxidase 4): 342 nM
SMILES: Cc1c2c(=O)n(Cc3ccc(F)cc3Cl)[nH]c2cc(=O)n1Cc1ccccn1

Ki (NADPH oxidase 4): 1210 nM
SMILES: Cc1c2c(=O)n(-c3nc4ccccc4s3)[nH]c2cc(=O)n1N1CCOCC1

Ki (NADPH oxidase 4): 4220 nM
SMILES: Cc1c2c(=O)n(-c3nc4ccccc4s3)[nH]c2cc(=O)n1Cc1ccc(C(=O)O)cc1

Ki (NADPH oxidase 4): 2180 nM
SMILES: Cc1c2c(=O)n(C)[nH]c2cc(=O)n1C

Ki (NADPH oxidase 4): 285 nM
SMILES: COc1cccc(CC(=O)n2c3cc(=O)n(Cc4cccnc4)c(C)c3c(=O)n2-c2ccccc2)c1
